Experimental data taken from ChEMBL document CHEMBL2384901, “Synthesis and biology of oligoethylene glycol linked naphthoxylosides” (Bioorg Med Chem, 2013).

Test system: HCC70
Experiment: Cytotoxicity against human HCC70 cells assessed as growth inhibition after 96 hrs by crystal violet staining assay
Format: functional
Details: HCC70, 96 h, read-out: ED50 (the source's name)
Outline: (§1)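 Cells plated at 5000/well in MEM Earle's or RPMI-1640 with 10% FBS. After 24 h, medium changed to Ham's F-12 with insulin (10 µg/mL), transferrin (25 µg/mL), 1% L-glutamine, 10 ng/mL EGF and xylosides at 5–500 µM, for 96 h. Cells fixed in 0.25% glutaraldehyde and stained with 0.1% crystal violet. Lysed in 1% Triton X-100; A595 read. ED50 reported.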
For `O[C@@H]1[C@@H](O)[C@H](OCCOCCOCCOc2ccc3ccccc3c2)OC[C@H]1O`, the EC50 was 87 µM.
Compound `Oc1ccc2cc(CO[C@@H]3OC[C@@H](O)[C@H](O)[C@H]3O)ccc2c1` has an EC50 of 282 µM.
Compound `Oc1ccc2cc(O[C@@H]3OC[C@@H](O)[C@H](O)[C@H]3O)ccc2c1` has an EC50 of 7 µM.
Work on `Oc1ccc2cc(OCCO[C@@H]3OC[C@@H](O)[C@H](O)[C@H]3O)ccc2c1` yielded an EC50 of 178 µM.
Work on `O[C@@H]1[C@@H](O)[C@H](OCCOCCOc2ccc3ccccc3c2)OC[C@H]1O` yielded an EC50 of 129 µM.
With `O[C@@H]1[C@@H](O)[C@H](OCc2ccc3ccccc3c2)OC[C@H]1O` the EC50 was 267 µM.
`O[C@@H]1[C@@H](O)[C@H](Oc2ccc3ccccc3c2)OC[C@H]1O` showed an EC50 of 243 µM.
`O[C@@H]1[C@@H](O)[C@H](OCCOc2ccc3ccccc3c2)OC[C@H]1O` gave an EC50 of 221 µM.

Test system: not listed separately
Experiment: Cytotoxicity against human CCD-1095SK cells assessed as growth inhibition after 96 hrs by crystal violet staining assay
Format: cell-based
Details: read-out: ED50
Outline: as §1
For `O[C@@H]1[C@@H](O)[C@H](OCCOCCOCCOc2ccc3ccccc3c2)OC[C@H]1O`, the GI50 at 96 h was 70 µM.
With `Oc1ccc2cc(CO[C@@H]3OC[C@@H](O)[C@H](O)[C@H]3O)ccc2c1` the GI50 at 96 h was 223 µM.
Work on `Oc1ccc2cc(O[C@@H]3OC[C@@H](O)[C@H](O)[C@H]3O)ccc2c1` yielded a GI50 at 96 h of 258 µM.
In the case of `Oc1ccc2cc(OCCO[C@@H]3OC[C@@H](O)[C@H](O)[C@H]3O)ccc2c1`, the GI50 at 96 h is reported as 280 µM.
`O[C@@H]1[C@@H](O)[C@H](OCCOCCOc2ccc3ccccc3c2)OC[C@H]1O` showed a GI50 at 96 h of 150 µM.
For `O[C@@H]1[C@@H](O)[C@H](OCc2ccc3ccccc3c2)OC[C@H]1O`, the GI50 at 96 h was 298 µM.
Compound `O[C@@H]1[C@@H](O)[C@H](Oc2ccc3ccccc3c2)OC[C@H]1O` has a GI50 at 96 h of 152 µM.
`O[C@@H]1[C@@H](O)[C@H](OCCOc2ccc3ccccc3c2)OC[C@H]1O` gave a GI50 at 96 h of 140 µM.

Test system: HCC70
Experiment: Induction of heparan sulphate synthesis in human HCC70 cells assessed as proportion of heparan sulphate of total GAGs
Format: functional
Design: concentration or dose not given beside the values
Details: not given
Outline: (§2)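 Xyloside-primed [35S]sulfate material was pooled from Superose 6 fractions, 35–51 for HCC70 and 34–51 for CCD-1095Sk. HS was cleaved by deaminative HNO2 at pH 1.5, then the digest was re-separated by gel permeation. Radioactivity was measured by β-counting.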
`O[C@@H]1[C@@H](O)[C@H](OCCOCCOCCOc2ccc3ccccc3c2)OC[C@H]1O` showed an Activity of 15%.
Work on `Oc1ccc2cc(CO[C@@H]3OC[C@@H](O)[C@H](O)[C@H]3O)ccc2c1` yielded an Activity of 14%.
In the case of `Oc1ccc2cc(O[C@@H]3OC[C@@H](O)[C@H](O)[C@H]3O)ccc2c1`, the Activity is reported as 28%.
Compound `Oc1ccc2cc(OCCO[C@@H]3OC[C@@H](O)[C@H](O)[C@H]3O)ccc2c1` has an Activity of 34%.
For `O[C@@H]1[C@@H](O)[C@H](OCCOCCOc2ccc3ccccc3c2)OC[C@H]1O`, the Activity was 5%.
`O[C@@H]1[C@@H](O)[C@H](OCc2ccc3ccccc3c2)OC[C@H]1O` showed an Activity of 14%.
`O[C@@H]1[C@@H](O)[C@H](Oc2ccc3ccccc3c2)OC[C@H]1O` showed an Activity of 9%.
For `O[C@@H]1[C@@H](O)[C@H](OCCOc2ccc3ccccc3c2)OC[C@H]1O`, the Activity was 9%.

Test system: not listed separately
Experiment: Induction of heparan sulphate synthesis in human CCD-1095SK cells assessed as proportion of heparan sulphate of total GAGs
Format: functional
Design: concentration or dose not given beside the values
Details: not given
Outline: as §2
`O[C@@H]1[C@@H](O)[C@H](OCCOCCOCCOc2ccc3ccccc3c2)OC[C@H]1O` gave an Activity of 20%.
In the case of `Oc1ccc2cc(CO[C@@H]3OC[C@@H](O)[C@H](O)[C@H]3O)ccc2c1`, the Activity is reported as 7%.
For `Oc1ccc2cc(O[C@@H]3OC[C@@H](O)[C@H](O)[C@H]3O)ccc2c1`, the Activity was 6%.
For `Oc1ccc2cc(OCCO[C@@H]3OC[C@@H](O)[C@H](O)[C@H]3O)ccc2c1`, the Activity was 26%.
`O[C@@H]1[C@@H](O)[C@H](OCCOCCOc2ccc3ccccc3c2)OC[C@H]1O` showed an Activity of 2%.
For `O[C@@H]1[C@@H](O)[C@H](OCc2ccc3ccccc3c2)OC[C@H]1O`, the Activity was 7%.
`O[C@@H]1[C@@H](O)[C@H](Oc2ccc3ccccc3c2)OC[C@H]1O` gave an Activity of 3%.
In the case of `O[C@@H]1[C@@H](O)[C@H](OCCOc2ccc3ccccc3c2)OC[C@H]1O`, the Activity is reported as 3%.

Test system: HCC70
Experiment: Induction of glycosaminoglycan synthesis in human HCC70 cells assessed as [35S]sulfate incorporation at 100 uM after 24 hrs by bata counting analysis relative to untreated control
Details: not given
For `O[C@@H]1[C@@H](O)[C@H](OCCOCCOCCOc2ccc3ccccc3c2)OC[C@H]1O`, the “fold change (FC)” value was 21.
In the case of `Oc1ccc2cc(CO[C@@H]3OC[C@@H](O)[C@H](O)[C@H]3O)ccc2c1`, the “fold change (FC)” value is reported as 42.
For `Oc1ccc2cc(O[C@@H]3OC[C@@H](O)[C@H](O)[C@H]3O)ccc2c1`, the “fold change (FC)” value was 37.
For `Oc1ccc2cc(OCCO[C@@H]3OC[C@@H](O)[C@H](O)[C@H]3O)ccc2c1`, the “fold change (FC)” value was 29.
With `O[C@@H]1[C@@H](O)[C@H](OCCOCCOc2ccc3ccccc3c2)OC[C@H]1O` the “fold change (FC)” value was 29.
For `O[C@@H]1[C@@H](O)[C@H](OCc2ccc3ccccc3c2)OC[C@H]1O`, the “fold change (FC)” value was 31.
For `O[C@@H]1[C@@H](O)[C@H](Oc2ccc3ccccc3c2)OC[C@H]1O`, the “fold change (FC)” value was 16.
For `O[C@@H]1[C@@H](O)[C@H](OCCOc2ccc3ccccc3c2)OC[C@H]1O`, the “fold change (FC)” value was 26.

Test system: not listed separately
Experiment: Induction of glycosaminoglycan synthesis in human CCD-1095SK cells assessed as [35S]sulfate incorporation at 100 uM after 24 hrs by bata counting analysis relative to untreated control
Details: not given
With `O[C@@H]1[C@@H](O)[C@H](OCCOCCOCCOc2ccc3ccccc3c2)OC[C@H]1O` the “fold change (FC)” value was 74.
With `Oc1ccc2cc(CO[C@@H]3OC[C@@H](O)[C@H](O)[C@H]3O)ccc2c1` the “fold change (FC)” value was 98.
In the case of `Oc1ccc2cc(O[C@@H]3OC[C@@H](O)[C@H](O)[C@H]3O)ccc2c1`, the “fold change (FC)” value is reported as 74.
With `Oc1ccc2cc(OCCO[C@@H]3OC[C@@H](O)[C@H](O)[C@H]3O)ccc2c1` the “fold change (FC)” value was 90.
In the case of `O[C@@H]1[C@@H](O)[C@H](OCCOCCOc2ccc3ccccc3c2)OC[C@H]1O`, the “fold change (FC)” value is reported as 80.
With `O[C@@H]1[C@@H](O)[C@H](OCc2ccc3ccccc3c2)OC[C@H]1O` the “fold change (FC)” value was 55.
For `O[C@@H]1[C@@H](O)[C@H](Oc2ccc3ccccc3c2)OC[C@H]1O`, the “fold change (FC)” value was 24.
For `O[C@@H]1[C@@H](O)[C@H](OCCOc2ccc3ccccc3c2)OC[C@H]1O`, the “fold change (FC)” value was 79.
